The species entered for one data set is Xenopus laevis. As to the kind of experiment: Tested for the effect on maxi-K-mediated outward current (mSlo) in Xenopus laevis oocytes at 20 uM. In kind it is functional, frog. The gist of the method: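 Two-electrode voltage clamp was run on Xenopus laevis oocytes expressing cloned mSlo maxi-K channels. A single drug concentration was tested in at least five oocytes against iberiotoxin-sensitive outward K+ current. Output is the average percentage change in current relative to the drug-free control (100%).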

The subject of the next data set is Rattus norvegicus. As to the kind of experiment: (§1) Tested for concentration in brain after intravenous administration (4.7 mg/kg) to male rats. The format is ADME, organism-based. The following applies: in vivo. The gist of the method: (§2)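 Male rats got an iv bolus of 4.7 mg/kg, N=3 at each time point. Whole brain and plasma were sampled through 24 h. AUC (ng-h/mL plasma, ng-h/g brain) was calculated by the trapezoidal rule over 0–24 h. Brain/plasma ratio was taken from the AUC values. Cmax, Tmax and elimination half-lives were derived for brain and plasma.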

Data set [1] in a line: Tested for plasma concentration after intravenous administration (4.7 mg/kg) to male rats. In kind it is ADME, organism-based. The following applies: rat. The gist of the method: as §2
Data set [2] is described as follows: as §1. The settings on record: rat. In kind it is ADME, organism-based. Also noted: dose 4.7 mg/kg, route intravenous. In short, it runs like this:
as §2

Data set [3] can be described thus: Compound was evaluated for Tmax in brain after intravenous administration in male rats. In kind it is ADME, organism-based. The settings on record: rat. In short, it runs like this: as §2
Data set [4] is described as follows: Ratio of the AUC values of brain and plasma after intravenous administration (4.7 mg/kg) to male rats was evaluated. The format is ADME, organism-based. The following applies: rat. The gist of the method:
as §2

The nature of data set [5]: Ratio in brain and plasma after 0.25 hrs of intravenous administration (5 mg/kg) to male rats was evaluated. The format is ADME, organism-based. The settings on record: rat. In short, it runs like this:
(§3)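 Male rats got a single iv bolus of 5 mg/kg. Plasma and whole brain were sampled at 0.25 h and 2 h. Plasma is in ng/mL and brain in ng/g wet weight, each the mean of three animals ± standard deviation. Brain detection limit was 50 ng/g. Brain/plasma ratio was computed at each time point.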

The nature of data set [6]: Ratio in brain and plasma after 2 hrs of intravenous administration (5 mg/kg) to male rats was evaluated. In kind it is ADME, organism-based. The settings on record: rat. In short, it runs like this:
as §3

The nature of data set [7]: Half-life in brain after intravenous administration (4.7 mg/kg) to male rats. The following applies: rat. The format is ADME, organism-based. In short, it runs like this: as §2
Data set [8] can be described thus: Half-life in plasma after intravenous administration (4.7 mg/kg) to male rats. In kind it is ADME, organism-based. The following applies: rat. The gist of the method: as §2
The nature of data set [9]: Tested for concentration in brain after 0.25 hrs of intravenous administration (5 mg/kg) to male rats. The format is ADME, organism-based. The following applies: rat. The gist of the method:
as §3

The nature of data set [10]: Tested for concentration in brain after 2 hrs of intravenous administration (5 mg/kg) to male rats. The format is ADME, organism-based. The following applies: rat. In short, it runs like this:
as §3

Data set [11] is described as follows: Tested for plasma concentration in the after 0.25 hrs of intravenous administration (5 mg/kg) to male rats. In kind it is ADME, organism-based. The following applies: rat. In short, it runs like this: as §3
Data set [12] in a line: Tested for plasma concentration in the after 2 hrs of intravenous administration (5 mg/kg) to male rats. The format is ADME, organism-based. The following applies: rat. In short, it runs like this:
as §3

The nature of data set [13]: Tested for ratio in brain and plasma after 0.25 hrs of intravenous administration (5 mg/kg) to male rats. In kind it is ADME, organism-based. The following applies: rat. In short, it runs like this:
as §3

Data set [14] in a line: Tested for ratio in brain and plasma after 2 hrs of intravenous administration (5 mg/kg) to male rats. In kind it is ADME, organism-based. The following applies: rat. The gist of the method: as §3
A short description of data set [15]: Tested for plasma concentration after 0.25 hrs of intravenous administration (5 mg/kg) to male rats. The following applies: rat. In kind it is ADME, organism-based. In short, it runs like this:
as §3

A short description of data set [16]: Tested for plasma concentration after 2 hrs of intravenous administration (5 mg/kg) to male rats. The settings on record: rat. In kind it is ADME, organism-based. In short, it runs like this:
as §3

Each structure is given as a SMILES string. Some results are limits rather than exact numbers.

`O=S(=O)(Nc1c(O)nc2cc(C(F)(F)F)ccc2c1-c1cc(Cl)ccc1O)C(F)(F)F` yielded an Increase in the data set listed under Xenopus laevis of 213%.

In the data set filed under Xenopus laevis, `Nc1c(O)nc2ccccc2c1-c1cc(Cl)ccc1O` yielded an Increase of 114%.

In the data set listed under Xenopus laevis, `Nc1c(O)nc2c(C(F)(F)F)cccc2c1-c1cc(Cl)ccc1O` displayed an Increase of 112%.

In the data set listed under Xenopus laevis, `Nc1c(O)nc2ccc(C(F)(F)F)cc2c1-c1ccccc1O` displayed an Increase of 137%.

For orientation: Cmax means the maximum level reached in the sampled fluid or tissue. One may read the Tmax as the time at which the peak concentration occurs. The term Kp denotes the ratio of the level in a tissue or fluid to that in plasma or blood. In general, half-life refers to the time in which the quantity being followed falls by half. The low end stands for rapid decline, the high end for slow decline. `Nc1c(O)nc2ccc(C(F)(F)F)cc2c1-c1cc(Cl)ccc1O`: the figures for the AUC (with Rattus norvegicus; in data set [1]) were 19300 ng·h/g and 2700 ng·h/mL, respectively. For the same compound, in [2], the concentration peaked (Cmax) at 1990 ng/g. Moreover, the Tmax in [3] was determined as 4.8 min. The Kp in data set [4] turned out to be 7.1. The Kp at 0.25 h in data set [5] is 1.6. In addition, the Kp at 2 h in [6] worked out at 5.3. The half-life is 486 min in data set [7] and 456 min in [8]. For the same compound, the concentration at 0.25 h in data set [9] was found to be 1310 ng/g; in [11] it was 802 ng/mL. The concentration at 2 h amounted to 1490 ng/g in [10] and 281 ng/mL in data set [12]. The compound also showed an Increase in the data set filed under Xenopus laevis of 186%.

In the case of `Nc1c(O)nc2ccc(C(F)(F)F)cc2c1-c1ccccc1`, the Increase in the data set listed under Xenopus laevis is listed as 111%.

The compound `Nc1c(O)nc2cccc(C(F)(F)F)c2c1-c1cc(Cl)ccc1O` had an Increase in the data set listed under Xenopus laevis of 191%.

Turning to `O=c1[nH]c2cc(C(F)(F)F)ccc2n1-c1cc(Cl)ccc1O`, the Increase in the data set filed under Xenopus laevis came to 132%.

In turn, `CS(=O)(=O)Nc1c(O)nc2ccc(C(F)(F)F)cc2c1-c1cc(Cl)ccc1O` displayed an Increase in the data set listed under Xenopus laevis of 164%.

`Nc1c(O)nc2ccc(Cl)cc2c1-c1cc(Cl)ccc1O`: in the data set listed under Xenopus laevis, the Increase came to 157%.

The compound `COc1ccc(Cl)cc1-c1c(N)c(O)nc2ccccc12` showed an Increase in the data set listed under Xenopus laevis of 108%.

Take `CC(=O)Nc1c(O)nc2ccc(C(F)(F)F)cc2c1-c1cc(Cl)ccc1O`: the Increase in the data set listed under Xenopus laevis amounted to 120%.

With `O=S(=O)(Nc1c(O)nc2ccc(C(F)(F)F)cc2c1-c1cc(Cl)ccc1O)C(F)(F)F`, the concentration at 0.25 h in data set [9] is less than 50 ng/g; in data set [11], 1230 ng/mL. In addition, the concentration at 2 h was less than 50 ng/g in data set [10] and 125 ng/mL in data set [12]. This compound showed an Increase in the data set filed under Xenopus laevis of 343%.

For `Nc1c(O)nc2cc(C(F)(F)F)ccc2c1-c1cc(Cl)ccc1O`, the Kp at 0.25 h in [13] is 1.3. The Kp at 2 h in [14] is 4.4. For the same compound, the concentration at 0.25 h is 1470 ng/g in data set [9] and 1170 ng/mL in data set [15]. For the same compound, the results for the concentration at 2 h in data set [10] and in [16] were 1480 ng/g and 339 ng/mL, respectively. The same compound showed an Increase in the data set listed under Xenopus laevis of 159%.

The values above are taken from ChEMBL document CHEMBL1135174, “The synthesis and structure-activity relationships of 4-aryl-3-aminoquinolin-2-ones: a new class of calcium-dependent, large conductance, potassium (maxi-K) channel openers targeted for post-stroke neuroprotection” (Bioorg Med Chem Lett, 2002).
